Screening results as filed in PubChem BioAssay.
Dynein transport: dynein cargo transport inhibition. z-score, hits read low. AID 1381. 3617.4 mouse cells, GR-EGFP nuclear translocation imaging; test concentration mostly 20 µM; stimulated with dexamethasone, 1 µM; stronger effect = lower value. actives 0.47% (n = 220,000);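 active = plate z-score of nuclear minus cytoplasmic receptor signal below a set negative limit, without overly bright fluorescence or cell loss, cut at about -3.5 in these data, passing the limit was not always enough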;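 note: z-score of nuclear minus cytoplasmic ring GR-EGFP intensity difference per well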
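medium = tetracycline-free induction medium containing charcoal-stripped FBS | also added = 1.0 µM final dexamethasone stimulus | schedule = 48 h induction, 1 h compound, 30 min dex at 37 °C | technique = fixed, Hoechst-stained cells imaged at 10x for EGFP | measure = GR-EGFP nuclear translocation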
Autophagy HCS: modulators of autophagy; calls only at 10 µM (by protocol); MEF GFP-LC3 puncta imaging; test concentration mostly 10 µM; actives 0.98% (n = 190,000);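 active = percentage of spot-positive cells more than 3 SD above its plate mean, without a fluorescence outlier flag or 80% toxicity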;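 note: spot-positive cell cutoff set from DMSO-treated cells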
CHOP inhibitor: blocks CHOP induction under ER stress; CHO-K1 CHOP-promoter luciferase, tunicamycin-induced, 15-18 h; inhibition, % at 10 µM; actives 3.8% (n = 220,000);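 active = compounds that reduced the stress-induced luciferase reporter signal by more than about 70% of percent inhibition, limit read from the data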;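 note: 0% = tunicamycin plus vehicle and 100% = wells without tunicamycin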
b-catenin transl: beta-catenin nuclear translocation modulation; HeLa beta-catenin nuclear translocation, immunofluorescence imaging; nuclear translocation activity, % at 5 µM; actives 0.3% (n = 190,000); AID 1665;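 active = nuclear translocation activity above 50% at 5 µM, with a well cell count of 50 or more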;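 note: per-cell ratio of nuclear to cytoplasmic median beta-catenin stain intensity; plate controls were DMSO negative control for no effect and GSK-3 inhibitor IX positive control for full effect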
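Test system: human HeLa cell line; Doses: 5 µM primary, 0.02–20 µM confirmation; Incubation: 24 h compound exposure, 37°C; Detection: beta-catenin immunofluorescence imaging with DAPI; Read-out: beta-catenin nuclear/cytoplasmic ratio, % activation.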
MT stabilize HCS: stabilizes microtubules in HeLa cells; HeLa tubulin immunostaining HCS, 24 h; share of cells brighter than vehicle mean+2SD; % tubulin-high responders, % at 10 µM; actives 0.83% (n = 200,000); AID 2205;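 active = plate Z-score above 3 for both tubulin-high and condensed-nucleus cell shares, with cell loss under 80%, at 10 µM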;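 note: anti alpha tubulin signal scored within the nucleus-defined area of each cell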
Lmaj promast: Leishmania major promastigote growth inhibition; Leishmania major promastigotes, resazurin fluorescence viability; inhibition, % at 10 µM; actives 9% (n = 200,000); in the data active = inhibition above about 50%;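 note: promastigotes grown with compound for 44 hours at 28 °C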
Starred values were filed as active, the others as inactive; i = inactive; nt = no result shown; + = active, no number. Rows were chosen to be rich in hits. Some 12% of all compounds tested hit in one or more screens of this group.

SMILES	Dynein transport	Autophagy HCS	CHOP inhibitor	b-catenin transl	MT stabilize HCS	Lmaj promast
COc1ccc(/C=N/Nc2nc(N3CCCCC3)nc(N3CCCCC3)n2)cc1[N+](=O)[O-]	-0.818	i	22.3	-1.3	2.5	95.6*
O=C(Nc1ccc(F)cc1)c1nc[nH]c1C(=O)Nc1ccc([N+](=O)[O-])cc1	1.66	i	-39.1	-5.0	3.1	91.9*
CCc1cccc(N=c2c([N+](=O)[O-])nn(-c3ccc4c(c3)OCCO4)n2O)c1	1.66	i	29.7	-1.6	4.6	90.5*
Cc1ccc(-c2c[nH]c(=S)n2-c2ccccc2F)cc1	-0.725	i	-6.4	-1.8	5.3	-5.0
CC(C)(C)c1ccc(OCc2ccc(C(=O)NCc3cccnc3)o2)cc1	-0.959	i	34.7	2.1	6.3	7.7
Cc1ccccc1/C(N)=N/OC(=O)N1c2ccccc2Sc2ccccc21	1.37	i	41.4	-0.4	4.1	92.8*
CCOC(=O)C1CCCN(C(=O)Cn2cnc3c2c(=O)n(C)c(=O)n3C)C1 (centres undefined)	0.29	i	-25.0	-5.5	3.9	-3.8
COc1cccc(CC2(CO)CCN(Cc3ccc4cccc(F)c4n3)CC2)c1	-0.102	i	16.4	0.3	2.4	80.4*
CCn1c(O)c(C=NCc2cccs2)c(=O)n(CC)c1=S	-0.734	i	73.2*	nt	2.0	-9.1
O=C(Nc1ccc(S(=O)(=O)Nc2ccccc2)cc1)C1COc2ccccc2O1 (centres undefined)	0.322	i	84.7*	-0.1	4.0	38.8
O=C1c2ccccc2OC2(C=Cc3ccccc3O2)N1Cc1ccccc1 (centres undefined)	-1.64	i	19.9	48.4	42.2*	23.9
COc1ccc(NS(=O)(=O)c2cc(OC)ccc2NC(=O)c2cc(C)oc2C)cc1	0.726	i	nt	3.3	38.4*	3.7
C=C(C)[C@@H]1CC=C(C(=O)O)CC1	-0.517	nt	16.3	-1.3	nt	nt
Cc1cc(N2CCCN(C)CC2)nc2cc(Cl)ccc12	-0.914	i	-4.2	-0.1	2.3	80.2*
NS(=O)(=O)c1ccc(NC(=S)Nc2nn(Cc3ccc(Cl)cc3Cl)cc2Cl)cc1	-0.115	i	23.4	-2.2	2.7	14.0
COc1ccccc1-c1cc(C(=O)N2CCc3ccccc3C2)c2ccccc2n1	-0.969	i	25.1	-4.5	2.0	100.1*
Cc1ccc(NC(=S)N(CCCN2CCOCC2)Cc2cccs2)c(C)c1	0.403	i	0.3	-1.3	2.0	69.2*
CCCCNS(=O)(=O)/C=C/c1ccccc1	1.19	+	12.8	2.8	1.8	-8.0
COc1ccc(NC2=NC(=S)N(c3ccccc3C)C23CCCCC3)cc1	-1.08	i	20.9	1.6	2.4	11.1
O=C(O)c1[nH]c2ccc([N+](=O)[O-])cc2c1-c1ccccc1	-0.047	nt	-30.1	0.3	nt	nt
CC(C)NC(=O)NC(=O)COC(=O)c1ccc(S(=O)(=O)Nc2ccccc2)cc1	-0.0464	i	34.0	-2.6	2.3	0.7
O=C(CCc1ccc(S(=O)(=O)N2CCOCC2)cc1)Nc1ccc2c(c1)OCCO2	-1.12	nt	-13.1	0.3	nt	nt
COC(=O)c1ccc(OCC(O)CN2CCC(C)CC2)cc1 (centres undefined)	-0.599	i	25.7	-6.5	3.0	-0.7
Cc1ccc2cc(CN(Cc3ccc4c(c3)OCO4)Cc3nnnn3Cc3ccco3)c(=O)[nH]c2c1	-0.311	i	56.6	-2.5	1.6	76.7*
CN1C(=O)C(/C(N)=N/NC(=O)c2ccccc2)C2CC1(C)Oc1ccccc12 (centres undefined)	0.445	i	-5.0	-1.8	3.9	-9.5
SMILES	Dynein transport	Autophagy HCS	CHOP inhibitor	b-catenin transl	MT stabilize HCS	Lmaj promast
COc1ccc(/C=C2\CN(Cc3ccccc3)C/C(=C\c3ccc(OC)cc3)C2=O)cc1	-1.71	i	-10.5	-0.6	9.5	100.0*
O=C(Cn1cnc2sc(-c3ccccc3)cc2c1=O)NCc1ccccc1	0.258	+	58.2	nt	36.2*	-4.4
CN(C)S(=O)(=O)c1ccc(NC(=O)N2CCN(c3ccccc3Cl)CC2)cc1	-0.274	i	50.5	-0.3	1.0	-7.8
NS(=O)(=O)c1ccc(NC(=O)CN2CCN(Cc3ccccc3)CC2)cc1	1.1	i	-3.7	3.8	3.0	-2.1
COc1cc(NS(=O)(=O)c2ccc(NC(=S)NC(=O)/C=C/c3ccc(OC)c(OC)c3)cc2)ncn1	-0.204	i	79.2*	1.6	1.9	-9.8
Cc1ccccc1NC(=S)NCCc1c[nH]c2ccccc12	0.024	i	-2.2	-0.3	3.4	81.4*
CC(NC(=O)c1ccc(F)cc1)C(=O)NC1=NCCS1 (centres undefined)	0.118	i	-0.2	1.3	2.7	1.1
O=S(=O)(NC1CCCCC1Oc1ccccc1)c1ccccc1 (centres undefined)	-0.369	i	32.2	-0.3	3.3	6.8
O=[N+]([O-])c1nn(-c2ccc3c(c2)OCCO3)n(O)c1=NCCC1=CCCCC1	-0.562	i	85.6*	-4.9	1.8	63.0*
CS(=O)(=O)N1CCN(c2ccccc2NC(=O)c2ccc(-c3ccc(Br)cc3)o2)CC1	-1.51	i	-45.4	2.0	1.2	52.9*
COc1ccc2cc(CN(C(=O)Nc3ccccc3OC)C3CCCC3)c(=O)[nH]c2c1	-0.851	i	14.5	0.2	3.7	53.1*
Cc1ccc(S(=O)(=O)CCc2nnc(NC(=O)c3ccccn3)s2)cc1	1.39	i	26.6	2.1	4.1	82.0*
COc1c(Cl)ccc(Cl)c1C(=O)NC(=S)N1CCOCC1	-0.604	i	-9.3	-3.4	1.4	-11.0
CNC(=O)CSc1cn(CC(=O)N(C(C)C)C(C)C)c2ccccc12	3.05	i	10.2	-1.1	nt	16.4
CN(C)c1nc(Nc2ccc(Cl)cc2)nc(OCC#N)n1	-0.727	i	72.6*	nt	2.4	21.8
CC1NC(C)(C)Cc2c1ccc1ccccc21 (centres undefined)	-0.971	i	-10.9	-0.5	1.6	-2.9
CCN(Cc1ccccc1)C(c1ccc(C(F)(F)F)cc1)c1nnnn1C(C)(C)C (centres undefined)	-0.324	i	42.1	nt	2.4	28.3
CCOC(=O)C1=C(O)/C(=C/c2cccc(OC)c2O)N=C1C	-0.931	i	0.5	0.4	2.3	62.9*
COc1ccc(NC(=O)c2cc(S(=O)(=O)N3CCCC3)oc2C)cc1	1.15	nt	-3.5	-0.6	nt	nt
Cc1ccc(C(=O)Nc2cccc(C(=O)O)c2)cc1S(=O)(=O)N1CCOCC1	-1.43	i	16.3	-2.4	2.8	-0.2
COc1ccc(OCCC(=O)NC2CCCCC2)cc1	0.186	i	7.9	-2.9	1.9	0.1
O=C(Nc1ccccc1)Nc1cccc(Cl)c1	0.078	i	95.0*	1.4	1.1	5.8
